System: U2OS
Test: Multiplex assay against U2OS
Type: toxicity, cell-based
Details: human
Outline: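 Cells stained live at seeding with Hoechst33342, BioTracker Green Microtubule Cytoskeleton Dye, MitoTracker Red and Annexin V Alexa Fluor 680 were imaged on a CQ1 microscope at 37°C and 5% CO2 after compound addition. Their classification by CellPathfinder machine-learning gating ran from Hoechst high-intensity objects versus normal cells, to healthy, pyknosed or fragmented nuclei among normal cells, to mitotic or apoptotic among pyknosed cells. Tubulin, mitochondrial-mass and membrane-permeability phenotypes are per cents of healthy-nucleus cells.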

[1] = 12 h, 1 µM, compound concentration 1 uM, replicate 1
[2] = 12 h, 1 µM, compound concentration 1 uM, replicate 2
[3] = 12 h, 10 µM, compound concentration 10 uM, replicate 1
[4] = 12 h, 10 µM, compound concentration 10 uM, replicate 2
[5] = 24 h, 1 µM, compound concentration 1 uM, replicate 1
[6] = 24 h, 1 µM, compound concentration 1 uM, replicate 2
[7] = 24 h, 10 µM, compound concentration 10 uM, replicate 1
[8] = 24 h, 10 µM, compound concentration 10 uM, replicate 2
[9] = 48 h, 1 µM, compound concentration 1 uM, replicate 1
[10] = 48 h, 1 µM, compound concentration 1 uM, replicate 2
[11] = 48 h, 10 µM, compound concentration 10 uM, replicate 1
[12] = 48 h, 10 µM, compound concentration 10 uM, replicate 2

CCc1cc2cc(NS(=O)(=O)c3ccc(C#N)cc3)ccc2n(CC)c1=O
Population Apoptotic (%) [1]: 88% | Population Fragmented Nuclei (%) [1]: 30% | Population Healthy Nuclei (%) [1]: 60% | Population Hoechst High Intensity Objects (%) [1]: 3% | Population Membrane Permeable-Phenotype (%) [1]: 4% | Population Mitochondria Different-Phenotype (%) [1]: 2% | Population Mitotic Cells (%) [1]: 11% | Population Normal (%) [1]: 96% | Population Pyknosed Nuclei (%) [1]: 9% | Population Tubulin-Different-Phenotype (%) [1]: 2% | Total Cell Count [1]: 286 | Population Apoptotic (%) [2]: 100% | Population Fragmented Nuclei (%) [2]: 26% | Population Healthy Nuclei (%) [2]: 70% | Population Hoechst High Intensity Objects (%) [2]: 1% | Population Membrane Permeable-Phenotype (%) [2]: 8% | Population Mitotic Cells (%) [2]: 0% | Population Normal (%) [2]: 98% | Population Pyknosed Nuclei (%) [2]: 3% | Population Tubulin-Different-Phenotype (%) [2]: 7% | Total Cell Count [2]: 113 | Population Apoptotic (%) [3]: 66% | Population Fragmented Nuclei (%) [3]: 28% | Population Healthy Nuclei (%) [3]: 64% | Population Hoechst High Intensity Objects (%) [3]: 2% | Population Membrane Permeable-Phenotype (%) [3]: 9% | Population Mitochondria Different-Phenotype (%) [3]: 3% | Population Mitotic Cells (%) [3]: 33% | Population Normal (%) [3]: 97% | Population Pyknosed Nuclei (%) [3]: 6% | Population Tubulin-Different-Phenotype (%) [3]: 4% | Total Cell Count [3]: 220 | Population Apoptotic (%) [4]: 87% | Population Fragmented Nuclei (%) [4]: 13% | Population Healthy Nuclei (%) [4]: 80% | Population Membrane Permeable-Phenotype (%) [4]: 6% | Population Mitotic Cells (%) [4]: 12% | Population Pyknosed Nuclei (%) [4]: 5% | Total Cell Count [4]: 139 | Population Apoptotic (%) [5]: 85% | Population Fragmented Nuclei (%) [5]: 29% | Population Healthy Nuclei (%) [5]: 61% | Population Hoechst High Intensity Objects (%) [5]: 2% | Population Membrane Permeable-Phenotype (%) [5]: 9% | Population Mitochondria Different-Phenotype (%) [5]: 2% | Population Mitotic Cells (%) [5]: 14% | Population Normal (%) [5]: 97% | Population Pyknosed Nuclei (%) [5]: 8% | Population Tubulin-Different-Phenotype (%) [5]: 6% | Total Cell Count [5]: 335 | Population Apoptotic (%) [6]: 88% | Population Fragmented Nuclei (%) [6]: 16% | Population Healthy Nuclei (%) [6]: 75% | Population Hoechst High Intensity Objects (%) [6]: 1% | Population Membrane Permeable-Phenotype (%) [6]: 7% | Population Mitochondria Different-Phenotype (%) [6]: 7% | Population Mitotic Cells (%) [6]: 11% | Population Normal (%) [6]: 98% | Population Pyknosed Nuclei (%) [6]: 7% | Population Tubulin-Different-Phenotype (%) [6]: 3% | Total Cell Count [6]: 126 | Population Apoptotic (%) [7]: 95% | Population Fragmented Nuclei (%) [7]: 23% | Population Healthy Nuclei (%) [7]: 67% | Population Hoechst High Intensity Objects (%) [7]: 3% | Population Membrane Permeable-Phenotype (%) [7]: 4% | Population Mitochondria Different-Phenotype (%) [7]: 2% | Population Mitotic Cells (%) [7]: 4% | Population Normal (%) [7]: 96% | Population Pyknosed Nuclei (%) [7]: 9% | Population Tubulin-Different-Phenotype (%) [7]: 1% | Total Cell Count [7]: 263 | Population Apoptotic (%) [8]: 80% | Population Fragmented Nuclei (%) [8]: 14% | Population Healthy Nuclei (%) [8]: 79% | Population Membrane Permeable-Phenotype (%) [8]: 6% | Population Mitotic Cells (%) [8]: 20% | Population Pyknosed Nuclei (%) [8]: 6% | Population Tubulin-Different-Phenotype (%) [8]: 2% | Total Cell Count [8]: 159 | Population Apoptotic (%) [9]: 89% | Population Fragmented Nuclei (%) [9]: 21% | Population Healthy Nuclei (%) [9]: 70% | Population Hoechst High Intensity Objects (%) [9]: 2% | Population Membrane Permeable-Phenotype (%) [9]: 6% | Population Mitochondria Different-Phenotype (%) [9]: 3% | Population Mitotic Cells (%) [9]: 10% | Population Normal (%) [9]: 97% | Population Pyknosed Nuclei (%) [9]: 8% | Population Tubulin-Different-Phenotype (%) [9]: 2% | Total Cell Count [9]: 450 | Population Apoptotic (%) [10]: 84% | Population Fragmented Nuclei (%) [10]: 19% | Population Healthy Nuclei (%) [10]: 73% | Population Hoechst High Intensity Objects (%) [10]: 3% | Population Mitochondria Different-Phenotype (%) [10]: 5% | Population Mitotic Cells (%) [10]: 15% | Population Normal (%) [10]: 96% | Population Pyknosed Nuclei (%) [10]: 6% | Population Tubulin-Different-Phenotype (%) [10]: 3% | Total Cell Count [10]: 192 | Population Apoptotic (%) [11]: 88% | Population Fragmented Nuclei (%) [11]: 18% | Population Healthy Nuclei (%) [11]: 72% | Population Hoechst High Intensity Objects (%) [11]: 3% | Population Membrane Permeable-Phenotype (%) [11]: 6% | Population Mitochondria Different-Phenotype (%) [11]: 2% | Population Mitotic Cells (%) [11]: 11% | Population Normal (%) [11]: 96% | Population Pyknosed Nuclei (%) [11]: 9% | Population Tubulin-Different-Phenotype (%) [11]: 3% | Total Cell Count [11]: 387 | Population Apoptotic (%) [12]: 96% | Population Fragmented Nuclei (%) [12]: 15% | Population Healthy Nuclei (%) [12]: 73% | Population Hoechst High Intensity Objects (%) [12]: 2% | Population Membrane Permeable-Phenotype (%) [12]: 8% | Population Mitochondria Different-Phenotype (%) [12]: 3% | Population Mitotic Cells (%) [12]: 3% | Population Normal (%) [12]: 97% | Population Pyknosed Nuclei (%) [12]: 11% | Population Tubulin-Different-Phenotype (%) [12]: 7% | Total Cell Count [12]: 248
